The target in one assay is T1, Estrogen receptor (Homo sapiens, UniProt P03372).
T1 sequence (P03372 whole entry): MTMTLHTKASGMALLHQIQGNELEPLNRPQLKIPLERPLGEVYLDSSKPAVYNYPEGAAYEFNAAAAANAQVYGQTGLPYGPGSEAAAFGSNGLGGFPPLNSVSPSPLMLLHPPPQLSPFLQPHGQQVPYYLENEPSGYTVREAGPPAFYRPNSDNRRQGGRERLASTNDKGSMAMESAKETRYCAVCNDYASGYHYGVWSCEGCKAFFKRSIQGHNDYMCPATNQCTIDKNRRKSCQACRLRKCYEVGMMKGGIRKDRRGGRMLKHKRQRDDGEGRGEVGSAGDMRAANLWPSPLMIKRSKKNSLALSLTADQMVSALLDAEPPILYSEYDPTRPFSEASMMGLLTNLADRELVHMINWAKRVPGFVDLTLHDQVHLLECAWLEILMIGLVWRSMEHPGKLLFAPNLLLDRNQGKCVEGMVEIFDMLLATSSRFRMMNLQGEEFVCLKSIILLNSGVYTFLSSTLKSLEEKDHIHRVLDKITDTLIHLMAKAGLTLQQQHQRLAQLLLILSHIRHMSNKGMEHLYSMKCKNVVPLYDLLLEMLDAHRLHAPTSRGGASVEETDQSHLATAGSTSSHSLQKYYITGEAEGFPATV
Nature of the assay: Displacement of radioligand from human Estrogen receptor alpha.

The target of assay [1] is T2, Glucocorticoid receptor (Homo sapiens) (UniProt P04150).
T2 sequence (whole entry): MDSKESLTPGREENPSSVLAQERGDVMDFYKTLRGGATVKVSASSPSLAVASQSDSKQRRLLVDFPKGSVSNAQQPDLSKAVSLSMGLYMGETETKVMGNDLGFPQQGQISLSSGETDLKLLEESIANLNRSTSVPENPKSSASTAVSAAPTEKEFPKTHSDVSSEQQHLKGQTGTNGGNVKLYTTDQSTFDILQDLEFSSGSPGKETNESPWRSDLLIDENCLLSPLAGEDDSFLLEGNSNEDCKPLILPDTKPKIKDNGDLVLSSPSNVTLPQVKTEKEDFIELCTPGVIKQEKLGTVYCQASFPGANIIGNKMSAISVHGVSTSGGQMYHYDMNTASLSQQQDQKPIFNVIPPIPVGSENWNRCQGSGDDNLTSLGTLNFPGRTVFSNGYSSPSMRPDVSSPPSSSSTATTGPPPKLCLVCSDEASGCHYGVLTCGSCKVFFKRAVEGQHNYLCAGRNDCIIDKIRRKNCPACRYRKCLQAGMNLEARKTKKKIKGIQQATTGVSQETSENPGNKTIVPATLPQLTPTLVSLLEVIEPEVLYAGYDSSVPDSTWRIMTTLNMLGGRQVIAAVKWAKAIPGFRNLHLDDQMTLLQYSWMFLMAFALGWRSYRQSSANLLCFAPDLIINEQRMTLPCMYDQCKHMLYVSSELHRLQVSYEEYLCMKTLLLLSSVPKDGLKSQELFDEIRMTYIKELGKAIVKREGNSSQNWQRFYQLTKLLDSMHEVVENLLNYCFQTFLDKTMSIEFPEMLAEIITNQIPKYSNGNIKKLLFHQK

In the next assay the target is T3, Androgen receptor (Homo sapiens, UniProt P10275).
T3 sequence (P10275 whole entry): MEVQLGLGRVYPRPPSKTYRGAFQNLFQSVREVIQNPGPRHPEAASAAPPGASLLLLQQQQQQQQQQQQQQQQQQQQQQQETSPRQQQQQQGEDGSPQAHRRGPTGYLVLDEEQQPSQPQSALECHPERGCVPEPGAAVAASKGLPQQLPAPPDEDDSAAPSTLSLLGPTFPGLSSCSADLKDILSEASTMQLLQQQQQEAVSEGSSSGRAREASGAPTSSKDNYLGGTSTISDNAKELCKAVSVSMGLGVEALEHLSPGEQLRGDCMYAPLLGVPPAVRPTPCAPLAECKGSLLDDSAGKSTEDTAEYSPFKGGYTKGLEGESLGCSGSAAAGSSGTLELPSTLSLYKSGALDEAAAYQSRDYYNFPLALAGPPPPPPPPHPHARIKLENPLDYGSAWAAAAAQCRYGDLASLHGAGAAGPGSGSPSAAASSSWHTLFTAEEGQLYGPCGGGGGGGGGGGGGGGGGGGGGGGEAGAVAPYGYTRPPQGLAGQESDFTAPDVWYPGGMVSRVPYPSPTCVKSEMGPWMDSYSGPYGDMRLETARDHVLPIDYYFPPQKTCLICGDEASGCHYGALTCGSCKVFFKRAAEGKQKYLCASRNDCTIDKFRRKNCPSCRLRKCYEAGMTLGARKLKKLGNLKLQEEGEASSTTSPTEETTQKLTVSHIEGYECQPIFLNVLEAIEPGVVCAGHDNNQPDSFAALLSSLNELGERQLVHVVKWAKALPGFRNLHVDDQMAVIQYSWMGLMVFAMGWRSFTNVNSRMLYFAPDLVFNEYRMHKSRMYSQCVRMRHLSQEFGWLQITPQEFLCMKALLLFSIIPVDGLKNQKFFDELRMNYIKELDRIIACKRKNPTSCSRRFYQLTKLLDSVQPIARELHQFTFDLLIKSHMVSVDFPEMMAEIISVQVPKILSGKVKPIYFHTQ
Nature of the assay: Displacement of [3H]DHT from human Androgen receptor. A digest of the protocol: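 Whole-cell extract of Sf9 cells infected with baculovirus expressing human AR (MOI 2, harvested 48 h), sonicated in pH 7.2 HEPES/molybdate/glycerol buffer. Extract bound to hydroxylapatite with 1 nM [3H]DHT and compound (0.01 nM–30 μM) in triplicate, 1 h, 4 °C. Nonspecific binding from 10 μM unlabeled DHT. Filtration, scintillation counting, sigmoidal IC50, Cheng–Prusoff Ki (Kd 0.4 nM).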
For orientation: Loss of bound radioactivity is the signal in a displacement assay; it reports binding, not function.

Structures are written as SMILES.

The molecule `CC#C[C@]1(O)CCC2C3CCC4=CC(=O)CC[C@]4(Cc4ccc(C)cc4)C3=CC[C@@]21C` (stereo partly drawn) had a Ki at Estrogen receptor of over 10000 nM.

`CC#C[C@@]1(O)CC[C@@]2(Cc3ccccc3)c3ccc(O)cc3CC[C@@H]2C1`: the Kif in assay [1] came out at 10 nM. Besides, affinity at Androgen receptor was put at a Ki of 650 nM.

In general, Ki refers to the equilibrium dissociation constant of an inhibitor or competing ligand from its target. A low value points to higher affinity.

The values above are taken from ChEMBL document CHEMBL1135457 (J Med Chem, 2002).
